The results in this text go back to ChEMBL document CHEMBL4665823, “Assessing the Perturbing Effects of Drugs on Lipid Bilayers Using Gramicidin Channel-Based In Silico and In Vitro Assays” (J Med Chem, 2020).

Experiment [1] has as its system Lipid bilayer. Put plainly: Induction of membrane perturbation in DC22:1PC LUV bilayer assessed as effect on potential of mean force by measuring reduction in deltaG for gramicidin mixture monomer to dimer and pure gramicidin-bilayer by fluorescence quenching assay.
Experiment [2] has as its system Lipid bilayer. The experiment in a line: Induction of membrane perturbation in DC22:1PC LUV bilayer assessed as change in deltaG for pure gramicidin monomer to dimer by fluorescence quenching assay (reference value: 0 kcal/mol).
Experiment [3] has as its system Lipid bilayer. The experiment in a line: Induction of membrane perturbation in DC22:1PC LUV bilayer assessed as change in deltaG for gramicidin mixture monomer to dimer by fluorescence quenching assay (reference value: 0 kcal/mol).
In experiment [4] the test system is Lipid bilayer. The experiment in a line: Induction of membrane perturbation in DC22:1PC LUV bilayer assessed as fluorescence quench rate by measuring increase in R(drug)/R(control) ratio by fluorescence quenching assay. In a few lines: (§1)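 ANTS-loaded (25 mM) DC22:1PC LUVs with gD at gramicidin:lipid 1:2000, rehydrated to 10 mM lipid, 3 h equilibration, 1 min sonication. Drug-exposed vesicles were incubated ≥10 min at 25 °C in the dark, then mixed by stopped-flow with Tl+ quench buffer (50 mM TlNO3, pH 7). Fluorescence (ex 352, em >450 nm) was fitted to a stretched exponential; rate given relative to drug-free control.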

The subject of experiment [5] is Lipid bilayer. Put plainly: Induction of membrane perturbation in DC22:1PC LUV bilayer assessed as fluorescence quench rate by measuring gramicidin mixture monomer to dimer equilibrium at 30 uM by fluorescence quenching assay. In a few lines: as §1
In experiment [6] the test system is Lipid bilayer. Put plainly: Induction of membrane perturbation in DC18:1PC LUV bilayer assessed as fluorescence quench rate by measuring gramicidin mixture monomer to dimer equilibrium at 30 uM by fluorescence quenching assay. In a few lines:
(§2)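 DC18:1PC LUVs (gramicidin mixture gD:lipid 1:40,000) loaded with 25 mM ANTS at 10 mM lipid, equilibrated 3 h at room temperature, sonicated 1 min, about 130 nm diameter. Drug added; samples held ≥10 min at 25 °C in the dark, then stopped-flow mixed with 50 mM TlNO3/94 mM NaNO3/10 mM HEPES, pH 7. Ex 352 nm, em >450 nm; quench rate from stretched-exponential fit.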

Experiment [7] concerns Lipid bilayer. Put plainly: Induction of membrane perturbation in DC20:1PC LUV bilayer assessed as fluorescence quench rate by measuring gramicidin mixture monomer to dimer equilibrium at 30 uM by fluorescence quenching assay.
Experiment [8] deals with Lipid bilayer. Put plainly: Induction of membrane perturbation in DC22:1PC LUV bilayer assessed as effect on potential of mean force by measuring increase in deltaG for gramicidin mixture monomer to dimer and pure gramicidin-bilayer by fluorescence quenching assay. In a few lines:
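ΔΔG(monomer↔dimer) was derived from Tl+/ANTS quench-rate ratios in DC22:1PC LUVs at 1:2000 gramicidin:lipid. Ratios were adjusted for estimated bilayer drug mole fraction and extrapolated linearly to a drug:lipid ratio of 0.084, matching the coarse-grained simulations. Stopped-flow was run at 25 °C.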

Experiment [9] relates to Lipid bilayer. Put plainly: Induction of membrane perturbation in DC22:1PC LUV bilayer assessed as fluorescence quench rate by measuring reduction in R(drug)/R(control) ratio by fluorescence quenching assay.
The test system of experiment [10] is Lipid bilayer. Put plainly: Induction of membrane perturbation in DC22:1PC LUV bilayer assessed as fluorescence quench rate by measuring gramicidin mixture monomer to dimer equilibrium at 30000 uM by fluorescence quenching assay.
The test system of experiment [11] is Lipid bilayer. Put plainly: Induction of membrane perturbation in DC20:1PC LUV bilayer assessed as fluorescence quench rate by measuring gramicidin mixture monomer to dimer equilibrium at 30000 uM by fluorescence quenching assay.
Experiment [12] relates to Lipid bilayer. The experiment in a line: Induction of membrane perturbation in DC18:1PC LUV bilayer assessed as fluorescence quench rate by measuring gramicidin mixture monomer to dimer equilibrium at 30000 uM by fluorescence quenching assay.
Experiment [13] has as its system Lipid bilayer. The experiment in a line: Induction of membrane perturbation in DC22:1PC LUV bilayer assessed as fluorescence quench rate by measuring increase in R(drug)/R(control) ratio at gD:lipid molar ratio of > 1:400 in presence of 10 mol % cholesterol by fluorescence quenching assay. In a few lines:
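Cholesterol added at 10 mol % before LUV formation; DC22:1PC vesicles made with gD:lipid molar ratios between 1:200 and 1:2000, ANTS-loaded. Tl+ influx was followed by stopped-flow fluorescence quench at 25 °C (ex 352 nm, em >450 nm), and traces were fitted to a stretched exponential.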

The test system of experiment [14] is Lipid bilayer. Put plainly: Induction of membrane perturbation in DC20:1PC LUV bilayer assessed as fluorescence quench rate by measuring gramicidin mixture monomer to dimer equilibrium at 10 uM by fluorescence quenching assay.
Experiment [15] relates to Lipid bilayer. Put plainly: Induction of membrane perturbation in DC22:1PC LUV bilayer assessed as fluorescence quench rate by measuring gramicidin mixture monomer to dimer equilibrium at 10 uM by fluorescence quenching assay. In a few lines: as §1
Experiment [16] relates to Lipid bilayer. The experiment in a line: Induction of membrane perturbation in DC18:1PC LUV bilayer assessed as fluorescence quench rate by measuring gramicidin mixture monomer to dimer equilibrium at 10 uM by fluorescence quenching assay. In a few lines: as §2
Experiment [17] concerns Lipid bilayer. The experiment in a line: Induction of membrane perturbation in DC22:1PC LUV bilayer assessed as fluorescence quench rate by measuring gramicidin mixture monomer to dimer equilibrium at 300 uM by fluorescence quenching assay. In a few lines: as §1
Experiment [18] has as its system Lipid bilayer. Put plainly: Induction of membrane perturbation in DC20:1PC LUV bilayer assessed as fluorescence quench rate by measuring gramicidin mixture monomer to dimer equilibrium at 300 uM by fluorescence quenching assay.
For experiment [19], the system named is Lipid bilayer. The experiment in a line: Induction of membrane perturbation in DC18:1PC LUV bilayer assessed as fluorescence quench rate by measuring gramicidin mixture monomer to dimer equilibrium at 300 uM by fluorescence quenching assay. In a few lines:
as §2

Experiment [20] concerns Lipid bilayer. Put plainly: Induction of membrane perturbation in DC18:1PC LUV bilayer assessed as effect on potential of mean force by measuring reduction in deltaG for gramicidin mixture monomer to dimer and pure gramicidin-bilayer by fluorescence quenching assay.
The subject of experiment [21] is Lipid bilayer. Put plainly: Induction of membrane perturbation in DC22:1PC LUV bilayer assessed as fluorescence quench rate by measuring gramicidin mixture monomer to dimer equilibrium at 100 uM by fluorescence quenching assay.
Experiment [22] concerns Lipid bilayer. Put plainly: Induction of membrane perturbation in DC20:1PC LUV bilayer assessed as fluorescence quench rate by measuring gramicidin mixture monomer to dimer equilibrium at 100 uM by fluorescence quenching assay.
The subject of experiment [23] is Lipid bilayer. The experiment in a line: Induction of membrane perturbation in DC18:1PC LUV bilayer assessed as fluorescence quench rate by measuring gramicidin mixture monomer to dimer equilibrium at 100 uM by fluorescence quenching assay.
Experiment [24] has as its system Lipid bilayer. Put plainly: Induction of membrane perturbation in DC22:1PC LUV bilayer assessed as fluorescence quench rate by measuring gramicidin mixture monomer to dimer equilibrium at 1800 uM by fluorescence quenching assay. In a few lines: as §1
Experiment [25] deals with Lipid bilayer. Put plainly: Induction of membrane perturbation in DC18:1PC LUV bilayer assessed as fluorescence quench rate by measuring gramicidin mixture monomer to dimer equilibrium at 1800 uM by fluorescence quenching assay. In a few lines: as §2
For experiment [26], the system named is Lipid bilayer. The experiment in a line: Induction of membrane perturbation in DC20:1PC LUV bilayer assessed as fluorescence quench rate by measuring gramicidin mixture monomer to dimer equilibrium at 1800 uM by fluorescence quenching assay.

Each structure is given as a SMILES string. Active and inactive are the calls of the source. The rule behind the calls is not given here.

Turning to `CC(C)(C)CC(C)(C)c1ccc(OCCOCCOCCOCCOCCOCCOCCOCCOCCOCCO)cc1`, the result in experiment [1] and in [5] was Active. The deltaG was -1.5 kcal/mol in experiment [2] and -1.6 kcal/mol in experiment [3]. In addition, the Activity entry in experiment [4] is “Dose-dependent effect”. The result in [6] and in experiment [7] was inactive.
As for `C1CCCCC1`, the result in experiment [8] and in experiment [10] was Active. The deltaG in [2] and in experiment [3] was 0 kcal/mol each time. In addition, in [9], the Activity result is “Dose-dependent effect”. Moreover, the result in [11] and in [12] was inactive.
As for `CC(C)CCC[C@@H](C)[C@H]1CC[C@H]2[C@@H]3CC=C4C[C@@H](O)CC[C@]4(C)[C@H]3CC[C@]12C`, the result in [8] and in experiment [13] was Active. Also, the deltaG in experiment [2] is 2.5 kcal/mol.
Turning to `CCCCCCCCCCCCOCCOCCOCCOCCOCCOCCO`, the outcome in experiment [1] and in [15] was Active. Besides, the values for the deltaG in experiment [2] and in [3] were -1.4 kcal/mol and -1.5 kcal/mol, respectively. Also, the Activity result in experiment [4] was “Dose-dependent effect”. The outcome in experiment [14] and in experiment [16] was inactive.
Consider `CCCCCCCCCCCCOP(=O)([O-])OCC[N+](C)(C)C`, for which the result in [1] and in experiment [17] was Active. Moreover, the deltaG in [2] and in experiment [3] was -0.5 kcal/mol throughout. Besides, in experiment [4], the Activity result was “Dose-dependent effect”. Moreover, the result in experiment [18] and in [19] was inactive.
For `COc1cc(CNC(=O)CCCC/C=C/C(C)C)ccc1O`, the result in [20], in [1] and in experiment [21] was Active. In addition, the deltaG in [2] was -0.5 kcal/mol; in [3], -0.6 kcal/mol. The result in experiment [22] and in [23] was inactive.
For the compound `Oc1ccc(/C=C/c2cc(O)cc(O)c2)cc1`, the result in experiment [1] and in experiment [5] was Active. The deltaG in [2] is -1.7 kcal/mol; in experiment [3], -1.8 kcal/mol. The Activity entry in [4] is “Dose-dependent effect”. Also, the result in experiment [6] and in experiment [7] was inactive.
Take `CCCCCCCCO`: the result in [1] and in experiment [24] was Active. Besides, the figures for the deltaG in [2] and in [3] were -0.4 kcal/mol and -0.3 kcal/mol, respectively. The Activity entry in experiment [4] is “Dose-dependent effect”. In addition, the outcome in experiment [25] and in [26] was inactive.
